Measurements taken from ChEMBL document CHEMBL3244422, “Synthesis and biological activity of beta-melanotropins and analogues” (1977).
Where a SMILES comes first, the peptide text is derived from it. The star is where a group is joined. For = O=C*

What was measured:
[1] = Lipolytic activity in isolated rabbit fat cells assessed as glycerol production per gram of cells at 37 ng measured every hour relative to beta-c1-MSH; assay type: functional, Oryctolagus cuniculus
Zone of skin [2] = assay: Melanotropic activity in frog skin assessed as skin darkening at 18 ng relative to control; assay type: functional, Anura
Outline: (§1)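 Skin-darkening activity of the synthetic peptides measured in vitro on isolated frog skin.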

[3] = Lipolytic activity in isolated rabbit fat cells assessed as glycerol production per gram of cells at 37 ng measured every hour; assay type: functional, Oryctolagus cuniculus
Zone of skin [4] = assay: Melanotropic activity in frog skin assessed as skin darkening at 6 ng relative to control; assay type: functional, Anura; outline: as §1
Zone of skin [5] = assay: Melanotropic activity in frog skin assessed as skin darkening at 6 ng relative to beta-c1-MSH; assay type: functional, Anura; outline: as §1
[6] = Lipolytic activity in isolated rabbit fat cells assessed as glycerol production per gram of cells at 111 ng measured every hour; assay type: functional, Oryctolagus cuniculus
[7] = Lipolytic activity in isolated rabbit fat cells assessed as glycerol production per gram of cells at 22 ng measured every hour; assay type: functional, Oryctolagus cuniculus
Zone of skin [8] = assay: Melanotropic activity in frog skin assessed as skin darkening at 2.7 ng relative to control; assay type: functional, Anura; outline: as §1
Zone of skin [9] = assay: Melanotropic activity in frog skin assessed as skin darkening at 2.7 ng relative to beta-b-MSH; assay type: functional, Anura; outline: as §1
[10] = Lipolytic activity in isolated rabbit fat cells assessed as glycerol production per gram of cells at 22 ng measured every hour relative to beta-b-MSH; assay type: functional, Oryctolagus cuniculus
[11] = Lipolytic activity in isolated rabbit fat cells assessed as glycerol production per gram of cells at 66 ng measured every hour; assay type: functional, Oryctolagus cuniculus
Zone of skin [12] = assay: Melanotropic activity in frog skin assessed as skin darkening at 8.1 ng relative to control; assay type: functional, Anura; outline: as §1
Zone of skin [13] = assay: Melanotropic activity in frog skin assessed as skin darkening at 2.3 ng relative to control; assay type: functional, Anura; outline: as §1
Zone of skin [14] = assay: Melanotropic activity in frog skin assessed as skin darkening at 6.9 ng relative to control; assay type: functional, Anura; outline: as §1
Zone of skin [15] = assay: Melanotropic activity in frog skin assessed as skin darkening at 7.8 ng relative to control; assay type: functional, Anura; outline: as §1
Zone of skin [16] = assay: Melanotropic activity in frog skin assessed as skin darkening at 2.6 ng relative to beta-b-MSH; assay type: functional, Anura; outline: as §1
Zone of skin [17] = assay: Melanotropic activity in frog skin assessed as skin darkening at 2.6 ng relative to control; assay type: functional, Anura; outline: as §1
[18] = Lipolytic activity in isolated rabbit fat cells assessed as glycerol production per gram of cells at 1100 ng measured every hour relative to beta-c1-MSH; assay type: functional, Oryctolagus cuniculus
[19] = Lipolytic activity in isolated rabbit fat cells assessed as glycerol production per gram of cells at 3300 ng measured every hour; assay type: functional, Oryctolagus cuniculus
[20] = Lipolytic activity in isolated rabbit fat cells assessed as glycerol production per gram of cells at 1100 ng measured every hour; assay type: functional, Oryctolagus cuniculus
Zone of skin [21] = assay: Melanotropic activity in frog skin assessed as skin darkening at 9 ng relative to control; assay type: functional, Anura; outline: as §1
Zone of skin [22] = assay: Melanotropic activity in frog skin assessed as skin darkening at 3 ng relative to control; assay type: functional, Anura; outline: as §1

| Compound | Activity [1] [%] | Activity (Zone of skin [2]) [%] | Activity [3] [µmol] | Activity (Zone of skin [4]) [%] | Activity (Zone of skin [5]) [%] | Activity [6] [µmol] | Activity [7] [µmol] | Activity [11] [µmol] | further results |
| --- | --- | --- | --- | --- | --- | --- | --- | --- | --- |
| CSCC[C@H](NC(=O)[C@H](CCCCN)NC(=O)[C@H](Cc1ccc(O)cc1)NC(=O)[C@@H]1CCCN1C(=O)CNC(=O)CNC(=O)[C@@H](N)CC(=O)O)C(=O)N[C@@H](CCC(N)=O)C(=O)N[C@@H](Cc1cnc[nH]1)C(=O)N[C@@H](Cc1ccccc1)C(=O)N[C@@H](CCCNC(=N)N)C(=O)N[C@@H](Cc1cn(C=O)c2ccccc12)C(=O)NCC(=O)N[C@@H](CO)C(=O)N1CCC[C@H]1C(=O)N1CCC[C@H]1C(=O)N[C@@H](CCCCN)C(=O)N[C@@H](CC(=O)O)C(=O)O (H-DGGPYKMQHFRW(For)GSPPKD-OH) | 10.2 | 52.4 | 1.09 | 32.8 | 39.7 | 2.05 | – | – | – |
| CSCC[C@H](NC(=O)[C@H](CCCCN)NC(=O)[C@H](Cc1ccc(O)cc1)NC(=O)[C@@H]1CCCN1C(=O)CNC(=O)[C@H](CO)NC(=O)[C@@H](N)CC(=O)O)C(=O)N[C@@H](CCC(=O)O)C(=O)N[C@@H](Cc1cnc[nH]1)C(=O)N[C@@H](Cc1ccccc1)C(=O)N[C@@H](CCCNC(=N)N)C(=O)N[C@@H](Cc1c[nH]c2ccccc12)C(=O)NCC(=O)N[C@@H](CO)C(=O)N1CCC[C@H]1C(=O)N1CCC[C@H]1C(=O)N[C@@H](CCCCN)C(=O)N[C@@H](CC(=O)O)C(=O)O (stereo in doubt; form 1) | 40.2 | – | 1.78 | – | – | 2.96 | 1.18 | 3.61 | Activity (Zone of skin [8]): 30.1%; Activity (Zone of skin [9]): 120.2%; Activity [10]: 95.5%; Activity (Zone of skin [12]): 49.6% |
| CSCC[C@H](NC(=O)[C@H](CCCCN)NC(=O)[C@H](Cc1ccc(O)cc1)NC(=O)[C@@H]1CCCN1C(=O)CNC(=O)[C@H](CO)NC(=O)[C@@H](N)CC(=O)O)C(=O)N[C@@H](CCC(=O)O)C(=O)N[C@@H](Cc1cnc[nH]1)C(=O)N[C@@H](Cc1ccccc1)C(=O)N[C@@H](CCCNC(=N)N)C(=O)N[C@@H](Cc1c[nH]c2ccccc12)C(=O)NCC(=O)N[C@@H](CO)C(=O)N1CCC[C@H]1C(=O)N1CCC[C@H]1C(=O)N[C@@H](CCCCN)C(=O)N[C@@H](CC(=O)O)C(=O)O (stereo in doubt; form 2) | – | – | – | – | – | – | 1.38 | 3.76 | Activity (Zone of skin [13]): 29.1%; Activity (Zone of skin [14]): 44.6% |
| H-DEGPYKMEHFRWGSPPKD-OH | – | – | – | – | – | – | 1.62 | 3.49 | Activity (Zone of skin [15]): 69.8%; Activity (Zone of skin [16]): 355.6%; Activity [10]: 102.4%; Activity (Zone of skin [17]): 49.6% |
| H-DGGPYKMQHFRFGSPPKD-OH | – | 38.2 | – | 26.2 | 28 | – | – | – | Activity [18]: 0.006%; Activity [19]: 1.63 µmol; Activity [20]: 1.29 µmol |
| H-DGGPYKMQHFRWGSPPKD-OH | – | 71 | 2.94 | 62 | – | 3.6 | – | – | Activity (Zone of skin [21]): 63.5%; Activity (Zone of skin [22]): 32.7% |
| H-DGGPYKMQHGRWGSPPKD-OH | – | 7.8 | – | 5.5 | 0.8 | – | – | – | Activity [18]: 0.001%; Activity [19]: 0.37 µmol; Activity [20]: 0.19 µmol |
| H-DGGPYKMRHFRWGSPPKD-OH | 34.2 | 24.6 | 1.73 | 17.1 | 10.5 | 3.12 | – | – | – |
